For series [1], the species on record is Mus musculus. Description: Toxicity in NIH Swiss mouse erythrocytes assessed as hemolytic activity up to 500 uM incubated for 60 mins. The following applies: erythrocyte, 1 h. Summed up:
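Washed erythrocytes (2 × 10^7 cells) from male NIH Swiss mice incubated 60 min at 37 °C with peptides at 31−500 μM. LC50 taken as mean concentration giving 50% hemolysis across three independent incubations.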

Series [2] has as its system BRIN-BD11. Description: Inhibition of Katp in rat BRIN-BD11 cells assessed as minimum concentration required to produce increase in rate of insulin release over the basal rate after 20 mins in presence of 5.6 mM glucose by radioimmunoassay. In kind it is cell-based. The method in brief: (§1)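 BRIN-BD11 clonal β-cells attached overnight at 37 °C, then 20 min at 37 °C in KRB buffer with 5.6 mM glucose, peptides up to 1 μM. Insulin in supernatant by radioimmunoassay, expressed per 10^6 cells per 20 min. Parallel controls: 10 mM alanine, 1 μM GLP-1, 30 mM KCl.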

The species entered for another series is Rattus norvegicus. In words: Cytotoxicity in rat BRIN-BD11 cells assessed as effect on plasma membrane integrity through LDH release up to 1 uM after 20 mins in presence of glucose by nonradioactive CytoTox96 assay. In kind it is toxicity, cell-based. The note with it: brin-bd11, 20 min. The method in brief:
(§2)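 BRIN-BD11 and GLUTag cells exposed to peptides (1 nM to 1 μM; n = 3) for 20 min at 37 °C in KRB buffer with 5.6 mM glucose. Membrane integrity judged by LDH in supernatant, measured with CytoTox96 nonradioactive kit.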
On the technique in general: Release of lactate dehydrogenase indicates damage to the cell membrane.

The species named for series [3] is Mus musculus. In words: Cytotoxicity in mouse GLUTag cells assessed as effect on plasma membrane integrity through LDH release up to 1 uM after 20 mins in presence of glucose by nonradioactive CytoTox96 assay. In kind it is toxicity, cell-based. Summed up:
as §2

Series [4] has as its system BRIN-BD11. Description: Inhibition of Katp in rat BRIN-BD11 cells assessed as insulin release at 1 uM after 20 mins in presence of 5.6 mM glucose by radioimmunoassay relative to basal level. Type of series: cell-based. More on the design: scale not given: the % may be the effect or the level left. The method in brief: as §1
Series [5] can be described thus: Induction of GLP1 release in mouse GLUTag cells at 1 uM after 2 hrs in presence of 2 mM glucose by ELISA relative to basal level.
Series [6] in a line: Induction of GLP1 release in mouse GLUTag cells assessed as minimum concentration required to produce increase in rate of GPL1 release over the basal rate after 2 hrs in presence of 2 mM glucose by ELISA. A general note: An ELISA detects its analyte on a solid surface through an enzyme-linked reagent.
Series [7] deals with BRIN-BD11. Description: Inhibition of Katp in rat BRIN-BD11 cells assessed as minimum concentration required to produce 83% increase in rate of insulin release over the basal rate after 20 mins in presence of 5.6 mM glucose by radioimmunoassay. In kind it is cell-based. Summed up: as §1
For series [8], the species on record is Mus musculus. In words: Antiinflammatory activity in C57BL/6 mouse unstimulated peritoneal cells assessed as reduction of IFN-gamma at 1 ug/ml after 24 hrs by ELISA. In kind it is functional. Summed up:
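Peritoneal cells lavaged with 5 mL cold PBS from unstimulated adult C57BL/6 mice (mixed macrophages, B-, T-, NK cells), resuspended in RPMI 1640 + 10% FBS, 2 × 10^5 cells/well. Peptides at 1, 5 and 10 μg/mL for 24 h at 37 °C; three independent incubations, 6 mice per group. IFN-γ in cell-free supernatant by ELISA in triplicate, compared with medium only.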

The nature of series [9]: Induction of GLP1 release in mouse GLUTag cells at 10 nM after 2 hrs by ELISA relative to basal level.
The test system of series [10] is BRIN-BD11. In words: Inhibition of Katp in rat BRIN-BD11 cells assessed as increase in insulin release after 20 mins by radioimmunoassay. In kind it is cell-based.
Series [11] deals with BRIN-BD11. In words: Inhibition of Katp in rat BRIN-BD11 cells assessed as increase in rate of insulin release after 20 mins in presence of 5.6 mM glucose by radioimmunoassay relative to basal level. Type of series: cell-based. The method in brief: as §1
A short description of series [12]: Induction of increase in glucose-induced insulin secretion in rat BRIN-BD11 cells assessed as insulin release per million cells at 10 mM after 20 mins by radioimmunoassay (reference value: 1 +/- 0.03 ng). Type of series: functional. The method in brief:
as §1

The nature of series [13]: Induction of increase in glucose-induced insulin secretion in rat BRIN-BD11 cells assessed as insulin release per million cells at 30 mM after 20 mins by radioimmunoassay (reference value: 1 +/- 0.03 ng). Type of series: functional. Summed up: as §1

Calls of active or inactive are those of the source. No cut-off for these calls is given here. Where a SMILES comes first, the peptide text is derived from it.

As to `CC[C@H](C)[C@H](NC(=O)[C@@H](N)CCCNC(=N)N)C(=O)N[C@@H](CS)C(=O)N[C@H](C(=O)N[C@@H](C)C(=O)N[C@H](C(=O)N1CCC[C@H]1C(=O)N[C@@H](CC(C)C)C(=O)N1CCC[C@H]1C(=O)N[C@@H](CCSC)C(=O)N[C@@H](CS)C(=O)N[C@@H](CC(C)C)C(=O)O)[C@@H](C)CC)[C@@H](C)O` (H-RICTAIPLPMCL-OH), the Activity result in the series filed under Mus musculus [1] is “Non-Toxic”; in the series with BRIN-BD11 [2], 1 ×10⁻⁷ M; in the series listed under Rattus norvegicus, “Non-Toxic”; in the series listed under Mus musculus [3] it was “Non-Toxic”; in the series with BRIN-BD11 [4] it was 233%; in series [5], 217.5%. Moreover, the Activity in [6] is listed as 1 ×10⁻⁶ M.
`CC[C@H](C)[C@H](NC(=O)[C@@H](N)CCCNC(=N)N)C(=O)N[C@@H](CS)C(=O)N[C@H](C(=O)N1CCC[C@H]1C(=O)N[C@H](C(=O)N1CCC[C@H]1C(=O)N[C@@H](Cc1ccccc1)C(=O)N1CCC[C@H]1C(=O)N[C@@H](CCSC)C(=O)N[C@@H](CS)C(=O)N[C@@H](Cc1ccc(O)cc1)C(=O)O)[C@@H](C)CC)[C@@H](C)O` (H-RICTPIPFPMCY-OH): the Activity result is “Non-Toxic” in the series listed under Mus musculus [1]; 1 ×10⁻⁹ M with BRIN-BD11 [7]; “Non-Toxic” in the series listed under Rattus norvegicus; “Non-Toxic” in the series listed under Mus musculus [3]; 395% in the series with BRIN-BD11 [4]; 159% in [5].
For `CC[C@H](C)[C@H](NC(=O)[C@H](CS)NC(=O)[C@@H](NC(=O)[C@@H](N)CCCNC(=N)N)[C@@H](C)O)C(=O)N1CCC[C@H]1C(=O)N[C@H](C(=O)N1CCC[C@H]1C(=O)N[C@@H](CC(C)C)C(=O)N[C@H](C(=O)N[C@@H](CCSC)C(=O)N[C@@H](CS)C(=O)O)C(C)C)[C@@H](C)CC` (H-RTCIPIPLVMC-OH), the Activity result was “Non-Toxic” in the series listed under Mus musculus [1]; 1 ×10⁻⁷ M in the series on BRIN-BD11 [2]; “Non-Toxic” in the series listed under Rattus norvegicus; “Non-Toxic” in the series listed under Mus musculus [3]; 201% in the series with BRIN-BD11 [4]; 193% in [5]. For the same molecule, the Activity in [6] came out at 1 ×10⁻⁷ M. In addition, the result in the series filed under Mus musculus [8] was Active.
In the case of `CC[C@H](C)[C@H](NC(=O)[C@H](CS)NC(=O)[C@@H](NC(=O)[C@@H](N)CCCNC(=N)N)[C@@H](C)O)C(=O)N1CCC[C@H]1C(=O)N[C@H](C(=O)N1CCC[C@H]1C(=O)N1CCC[C@H]1C(=O)N[C@H](C(=O)N[C@@H](CS)C(=O)N[C@@H](Cc1ccccc1)C(=O)O)C(C)C)[C@@H](C)CC` (H-RTCIPIPPVCF-OH), the Activity entry in the series filed under Mus musculus [1] is “Non-Toxic”; in the series with BRIN-BD11 [2], 1 ×10⁻⁶ M; in the series listed under Rattus norvegicus, “Non-Toxic”; in the series listed under Mus musculus [3], “Non-Toxic”; in the series with BRIN-BD11 [4] it was 163%; in series [9], 289.3%. Also, the Activity in series [6] came to 1 ×10⁻⁸ M. The result in the series listed under Mus musculus [8] was Active.
As for `CC[C@H](C)[C@H](NC(=O)[C@H](C)NC(=O)[C@H](CO)NC(=O)[C@H](CS)NC(=O)[C@@H](NC(=O)[C@@H](N)CCCNC(=N)N)C(C)C)C(=O)N1CCC[C@H]1C(=O)N[C@@H](CC(C)C)C(=O)N1CCC[C@H]1C(=O)N[C@@H](Cc1c[nH]c2ccccc12)C(=O)N[C@@H](CS)C(=O)N[C@@H](Cc1cnc[nH]1)C(=O)O` (H-RVCSAIPLPWCH-OH), the inhibition entry with BRIN-BD11 [10] and in the series on BRIN-BD11 [11] was “Dose-dependent effect” throughout.
Turning to `C[C@H](N)C(=O)O` [ALANINE], the Activity in [12] was determined as 3.05 ng.
Consider `[Cl-].[K+]` [POTASSIUM CHLORIDE], for which, in series [13], the Activity came out at 4.05 ng.

Values taken from ChEMBL document CHEMBL3868589, “Purification, Conformational Analysis, and Properties of a Family of Tigerinin Peptides from Skin Secretions of the Crowned Bullfrog Hoplobatrachus occipitalis” (J Nat Prod, 2016).
